In PubChem BioAssay:
Records with an inconclusive call do not appear. The source made the active and inactive calls.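 Rule for the calls, unless noted: active = RAM network inhibition above 8.4% in each of two replicates, 3 SD over the compound average; inconclusive = above 8.4% inhibition in only one replicate; inactive = 8.4% inhibition or less in each replicate.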

Key:
[1] = OD615 S. cerevisiae growth inhibition, permissive medium, pilot counter-assay, permissive growth control for S. cerevisiae lifespan shortening project (AID 705;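 active = growth inhibition above 25% in both replicates, a cutoff set 3 SD above the mean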); conditions: OD615, 24 h, at 10 µM, hits give high values
In short: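 Timing: 24 h exposure, 30 °C / Material: Saccharomyces cerevisiae strain carrying genetically modified DeaD replicative-lifespan system / Signal: OD at 615 nm / Compound: 10 µM single dose, 0.25% DMSO / Medium: SC raffinose/galactose permissive medium / Evaluation: reduction in yeast growth (OD615)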

[2] = Restrictive medium S. cerevisiae growth inhibition, OD615, pilot screen of yeast lifespan reduction project, restrictive growth control (AID 706;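 active = growth inhibition above a set limit, 3 SD over mean compound inhibition, in both replicates, cut at about 43% in these data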;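 note: modified DeaD lifespan yeast strain shifted to restrictive glucose medium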); conditions: OD615, 48 h, at 10 µM, hits give high values
In short: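 System: Engineered S. cerevisiae DeaD strain | Detection: OD615 | Buffer or medium: CSMM-D glucose medium | Doses: 10 µM compound, 0.25% DMSO | Timing: 4 h pre-growth plus 48 h compound exposure, 30 °C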

[3] = viability gain of MRP-1-high H69AR cells under doxorubicin, pilot screen, MRP-1 activator project, CellTiter-Glo, duplicate (AID 807;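 active = viability increase at or above a cutoff of the median across tested compounds plus 3 SD, cut at about 8.5% in these data, passing the limit was not always enough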;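 note: compound pretreatment 18-22 h then 72 h combined with doxorubicin; 0% = doxorubicin alone and 100% = vehicle without doxorubicin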); conditions: H69AR viability with doxorubicin, CellTiter-Glo luminescence; at 10 µM; hits give high values
[4] = growth suppression of PTEN-deleted HCT116, pilot screen, cell-based, HCT116 clonal line, CellTiter-Glo (AID 824;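 active = viability at or below 27.92% in each of two runs, the all-compound median minus 4 SD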;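 note: 0% = 20 µM Hyamine control and 100% = vehicle cell control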); conditions: 60 h, at 10 µM, hits give low values
[5] = inhibitors of the yeast RAM network, pilot screen, dse1pr::URA3 reporter, 5-FOA selection (AID 869;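 active = inhibition over a set limit, the all-compound mean plus 3 SD, in both replicate runs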;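 note: 0% = DMSO wells with no growth and 100% = 10 µM 1-NA-PP1 with full growth; RAM network block rescues cells from 5-FOA so hits raise OD615 growth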); conditions: S. cerevisiae dse1pr::URA3 5-FOA growth, OD615, 2 d; at 10 µM; hits give high values; strain carries analog-sensitive mutant Cbk1 kinase
[6] = RAM signaling pathway blockade in yeast – S. cerevisiae, Pdr1DBD-CYC8 efflux-inhibited sensitized strain, primary screen (AID 1298);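 note: 0% = DMSO untreated cells without growth and 100% = 10 µM 1-NA-PP1 full growth; higher means more yeast growth rescued from 5-FOA killing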; conditions: S. cerevisiae cbk1-as DSE1-URA3 strain, 5-FOA growth OD615, 2 d; at 50 µM; hits give high values

CCCCNC(=O)NS(=O)(=O)c1ccc(NS(=O)(=O)c2ccccc2)cc1
inactive: growth inhibition [1] -10.8% | growth inhibition [2] -7.74% | viability increase [3] -0.52% | viability [4] 98.4% | inhibition [5] 2.14% | RAM network inhibition [6] 4.35%

O/N=C1\CCCc2oc3c(c21)CCCC3
inactive: growth inhibition [1] -7.12% | growth inhibition [2] -2.73% | viability increase [3] -1.84% | viability [4] 97.5% | inhibition [5] 2.48% | RAM network inhibition [6] 1.89%

COc1cccc(OCCOc2cccc(/C=N/n3cnnc3)c2)c1
inactive: growth inhibition [1] 6.03% | growth inhibition [2] 21.9% | viability increase [3] -2.71% | viability [4] 95.8% | inhibition [5] 1.62% | RAM network inhibition [6] 0.36%

CCOC(=O)C1CCN(S(=O)(=O)c2cc(Br)cc3c2N(C(=O)C2CC2)CC3)CC1
inactive: growth inhibition [1] -12.9% | growth inhibition [2] -13.7% | viability increase [3] -1.73% | viability [4] 96.5% | inhibition [5] 1.68% | RAM network inhibition [6] 1.38%

Cc1ccsc1C(=O)OCC(=O)c1cc2ccccc2o1
inactive: growth inhibition [1] -18.1% | growth inhibition [2] -10.8% | viability increase [3] -2.86% | viability [4] 97.3% | inhibition [5] 1.28% | RAM network inhibition [6] 1.03%

CCCCC1CC(CSc2ncn[nH]2)OC1=O (stereo not given)
inactive: growth inhibition [1] -11.3% | growth inhibition [2] -7.68% | viability increase [3] 1.38% | viability [4] 98% | inhibition [5] 1.21% | RAM network inhibition [6] 0.01%

CC(C)CC(NC(=O)C1CCCCC1)C(=O)NCc1ccccn1 (stereo not given)
inactive: growth inhibition [1] 1.21% | growth inhibition [2] -10.9% | viability increase [3] -4.03% | viability [4] 94.4% | inhibition [5] 1.04% | RAM network inhibition [6] -0.2%

Cc1cc2nc3c(c(=O)n2[nH]1)CCCC3
inactive: growth inhibition [1] -6.41% | growth inhibition [2] 0.415% | viability increase [3] -1.07% | viability [4] 105% | inhibition [5] 1.09% | RAM network inhibition [6] -0.25%

CS(=O)(=O)N(CC(=O)N1CCCCCC1)c1cccc(Br)c1
inactive: growth inhibition [1] -9.19% | growth inhibition [2] -11.5% | viability increase [3] -2.75% | viability [4] 94.5% | inhibition [5] 1.21% | RAM network inhibition [6] 1.44%

O=C1CC(c2ccccc2)c2cc(O)ccc2O1 (stereo not given)
inactive: growth inhibition [1] -23.7% | growth inhibition [2] -23% | viability increase [3] 3.84% | viability [4] 69.2% | inhibition [5] 1.45% | RAM network inhibition [6] 2.58%

Cc1ccc(C(=O)COC(=O)c2ccc(Br)o2)cc1C
inactive: growth inhibition [1] -5.44% | growth inhibition [2] -2.75% | viability increase [3] 1.02% | viability [4] 100% | inhibition [5] 2.77% | RAM network inhibition [6] 1.29%

COc1cc2c(C(=O)N3CCN(Cc4ccc5c(c4)OCO5)CC3)cn(C)c(=O)c2cc1OC
inactive: growth inhibition [1] -8.34% | growth inhibition [2] -4.51% | viability increase [3] -6.92% | viability [4] 95.6% | inhibition [5] 0.85% | RAM network inhibition [6] 1.29%

Cc1cc2ccccc2c(=O)n1CC(=O)NCC(=O)N(C)Cc1ccccc1
inactive: growth inhibition [1] -10.2% | growth inhibition [2] -4.71% | viability increase [3] -0.97% | viability [4] 98.6% | inhibition [5] 0.475% | RAM network inhibition [6] 5.32%

Cc1oc(-c2ccc(Cl)cc2)nc1CN1CCC(C(=O)N2CCc3ccccc3C2)CC1
active: viability [4] 11.8%
inactive: growth inhibition [1] -4.91% | growth inhibition [2] -16.6% | viability increase [3] -8.22% | inhibition [5] 0.05% | RAM network inhibition [6] 8.38%

Cc1ccc(N(CC(=O)NCc2ccco2)S(=O)(=O)c2ccccc2)cc1
inactive: growth inhibition [1] -10.9% | growth inhibition [2] -7.57% | viability increase [3] -4.6% | viability [4] 87.2% | inhibition [5] 1.1% | RAM network inhibition [6] 1.9%

Cn1c(C(=O)NCCCN2CCN(c3ccccc3F)CC2)cc2c(=O)n(C)c3ccccc3c21
inactive: growth inhibition [1] -3.28% | growth inhibition [2] -4.87% | viability increase [3] -8.02% | viability [4] 54.9% | inhibition [5] 0.6% | RAM network inhibition [6] 0.96%

N#Cc1ccc(Sc2nc3ccccc3[nH]2)cc1C#N
inactive: growth inhibition [1] -7.23% | growth inhibition [2] 4.58% | viability increase [3] -5.02% | viability [4] 89.8% | inhibition [5] 2.44% | RAM network inhibition [6] 1.9%

CCOC(=O)N1CCN(C(=O)C(CC(C)C)NC(=O)C2CCCCC2)CC1 (stereo not given)
inactive: growth inhibition [1] -11.7% | growth inhibition [2] -4.5% | viability increase [3] -2.13% | viability [4] 101% | inhibition [5] 0.455% | RAM network inhibition [6] 1.59%

Brc1ccc2ncnc(NCc3ccco3)c2c1
inactive: growth inhibition [1] 2.37% | growth inhibition [2] 13% | viability increase [3] -7.68% | viability [4] 35.5% | inhibition [5] 1.71% | RAM network inhibition [6] 4.76%

CSc1nnc2c(n1)OC(c1cn(C)c3ccccc13)N(C(C)=O)c1ccccc1-2 (stereo not given)
inactive: growth inhibition [1] -8.46% | growth inhibition [2] -4.85% | viability increase [3] -2.79% | viability [4] 98.9% | inhibition [5] 1.54% | RAM network inhibition [6] 3.59%

COc1ccc(N2CCN(CCNC(=O)CCNS(=O)(=O)c3cccs3)CC2)cc1
inactive: growth inhibition [1] -5.45% | growth inhibition [2] -5.3% | viability increase [3] -0.82% | viability [4] 96.3% | inhibition [5] 1.71% | RAM network inhibition [6] 2.25%

CN(CCNC(=O)c1cc2c(=O)n(C)c3ccccc3c2n1C)Cc1ccccc1
inactive: growth inhibition [1] -12% | growth inhibition [2] -7.87% | viability increase [3] -8.65% | viability [4] 41.1% | inhibition [5] 1.83% | RAM network inhibition [6] -0.47%

O=C(C1CCCN(S(=O)(=O)c2ccc(F)cc2)C1)N(Cc1cccs1)C1CC1 (stereo not given)
inactive: growth inhibition [1] -11.5% | growth inhibition [2] -6.14% | viability increase [3] -1.34% | viability [4] 71.7% | inhibition [5] 2.02% | RAM network inhibition [6] 2.87%

CCN(CC)S(=O)(=O)c1ccc2oc(C(=O)NCC3COc4ccccc4O3)c(C)c2c1 (stereo not given)
inactive: growth inhibition [1] -4.71% | growth inhibition [2] 1.48% | viability increase [3] -7.27% | viability [4] 56.5% | inhibition [5] 2.5% | RAM network inhibition [6] 4.96%

COC(=O)C(CC(C)C)Oc1ccc2c(C)cc(=O)oc2c1 (stereo not given)
inactive: growth inhibition [1] -10.5% | growth inhibition [2] 5.8% | viability increase [3] -2.47% | viability [4] 92.6% | inhibition [5] 1.14% | RAM network inhibition [6] 1.38%

Oc1ccc(C=NCC2COc3ccccc3O2)cc1 (stereo not given)
inactive: growth inhibition [1] -7.84% | growth inhibition [2] 2.85% | viability increase [3] -5.39% | viability [4] 85.3% | inhibition [5] 1.54% | RAM network inhibition [6] -2.56%

Cc1nc2nc(SCC(=O)N3CCOCC3)nn2c(C)c1Cc1ccccc1
inactive: growth inhibition [1] -0.01% | growth inhibition [2] 1.59% | viability increase [3] -3.4% | viability [4] 95.5% | inhibition [5] 1.7% | RAM network inhibition [6] 0.77%

CC(C)Cn1c(SCC(=O)NC2CCCc3ccccc32)nc(O)cc1=O (stereo not given)
inactive: growth inhibition [1] -3.38% | growth inhibition [2] 9.89% | viability increase [3] -2.62% | viability [4] 97.9% | inhibition [5] 1% | RAM network inhibition [6] 2.76%

COc1ccc(-c2nc(SC)n(C)c(=O)c2C#N)cc1OC
inactive: growth inhibition [1] -6.31% | growth inhibition [2] -12.2% | viability increase [3] -4.81% | viability [4] 87.9% | inhibition [5] 0.12% | RAM network inhibition [6] 9.22%

CN(CC1CCCO1)S(=O)(=O)c1ccc(C(=O)Nc2nc3cc4c(cc3s2)OCO4)cc1 (stereo not given)
inactive: growth inhibition [1] -9.44% | growth inhibition [2] -15.3% | viability increase [3] -4.33% | viability [4] 35.8% | inhibition [5] 2.66% | RAM network inhibition [6] 4.04%

O=C(CN1C(=O)c2ccccc2S1(=O)=O)N1CCN(c2ccccc2F)CC1
inactive: growth inhibition [1] 0.11% | growth inhibition [2] 5.53% | viability increase [3] -3.37% | viability [4] 101% | inhibition [5] 2.07% | RAM network inhibition [6] 2.92%

COc1ccc(S(=O)(=O)N2CCC(C(=O)N3CCN(c4ccccc4OC)CC3)CC2)cc1
inactive: growth inhibition [1] -8.7% | growth inhibition [2] -3.36% | viability increase [3] -2.71% | viability [4] 86.8% | inhibition [5] -0.505% | RAM network inhibition [6] 0%

O=C(CN(C1CCCCC1)S(=O)(=O)c1ccccc1)N1CCCC1
inactive: growth inhibition [1] -9.43% | growth inhibition [2] -3.8% | viability increase [3] -2.08% | viability [4] 100% | inhibition [5] 0.885% | RAM network inhibition [6] 2.77%

Cc1ccc(S(=O)(=O)c2nc(-c3ccc(F)cc3)oc2SCC(=O)NCC2CCCO2)cc1 (stereo not given)
inactive: growth inhibition [1] 8.03% | growth inhibition [2] -4.51% | viability increase [3] -7.96% | inhibition [5] 0.69% | RAM network inhibition [6] 10.9%
active: viability [4] 15.3%

O=C(c1ccco1)c1n[nH]nc1-c1ccccc1
inactive: growth inhibition [1] -19.6% | growth inhibition [2] -5.81% | viability increase [3] -3.17% | viability [4] 102% | inhibition [5] 1.16% | RAM network inhibition [6] 1.94%

Fc1cccc(Cl)c1CSc1ncn[nH]1
inactive: growth inhibition [1] -4.97% | growth inhibition [2] 10.7% | viability increase [3] 0.29% | viability [4] 85.6% | inhibition [5] 0.52% | RAM network inhibition [6] 2.05%

CCCn1c(C(C)NC(=O)c2ccccc2)nc2ccccc21 (stereo not given)
inactive: growth inhibition [1] -8.46% | growth inhibition [2] -6.87% | viability increase [3] -2.18% | viability [4] 97.6% | inhibition [5] 2.92% | RAM network inhibition [6] 5.38%

Cc1c(C(=O)NCC2CCCO2)oc2ccc(S(=O)(=O)N3CCCC3)cc12 (stereo not given)
inactive: growth inhibition [1] -6.79% | growth inhibition [2] -3.9% | viability increase [3] -2.38% | viability [4] 91.6% | inhibition [5] 2% | RAM network inhibition [6] 1.44%

Cc1ccc(N=Cc2c(O)n(C)c(=O)n(C)c2=O)nc1
inactive: growth inhibition [1] 5.8% | growth inhibition [2] 16.6% | viability increase [3] 0.03% | viability [4] 99.2% | inhibition [5] 1.89% | RAM network inhibition [6] -0.87%

CCOC(=O)N1CCN(C(=O)c2oc3ccc(S(=O)(=O)N4CCOCC4)cc3c2C)CC1
inactive: growth inhibition [1] -6.53% | growth inhibition [2] -12.6% | viability increase [3] -4.64% | viability [4] 99.9% | inhibition [5] 2.71% | RAM network inhibition [6] 4.61%
